ChEMBL document CHEMBL1137781, “Synthesis and preclinical evaluation of novel PET probes for P-glycoprotein function and expression” (J Med Chem, 2009)

Tests used:
Details in all cases: in vivo
[1] = Biodistribution in 15 mg/kg unlabeled 6,7-dimethoxy-2-(3-(5-methoxy-3,4-dihydronaphthalen-1(2H)-ylidene)propyl)-1,2,3,4-tetrahydroisoquinoline pretreated Wistar rat bulbus olfactorius at 13+/-2 MBq, iv after 80 mins; type: ADME, organism-based, Olfactory bulb; parameters: dose 15 mg/kg, route intravenous
Method in brief: (§1)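 Male Wistar rats given saline or unlabeled compound via tail vein: 15 mg/kg, dissolved at 10 mg/mL in saline with 35% ethanol. [11C] tracer (8-15 MBq) then given via penile vein. After microPET scanning the anesthetized rats were killed. Tissues were excised and weighed, and blood was spun for plasma and cell fraction. γ counting with decay correction. Results as SUV (tissue MBq/g × body weight/injected dose).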

Hippocampus [2] = assay: Biodistribution in Wistar rat hippocampus at 11+/-2 MBq, iv after 80 mins; type: ADME, organism-based
Method in brief: (§2)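 Male Wistar rats (12 h light/dark, chow ad libitum) were fitted with a femoral arterial cannula under isoflurane. They were pretreated via tail vein with saline, cyclosporin A (50 mg/kg), or nonradioactive tracer compound (15 mg/kg; 10 mg/mL in saline with 35% ethanol). The 11C tracer was then given via penile vein, followed by 76 min microPET. Animals were then terminated; excised tissues were weighed and gamma-counted with decay correction. Values are SUVs (tissue MBq/g × body weight g / injected MBq).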

Spleen [3] = assay: Biodistribution in 15 mg/kg unlabeled 6,7-dimethoxy-2-(3-(5-methoxy-3,4-dihydronaphthalen-1(2H)-ylidene)propyl)-1,2,3,4-tetrahydroisoquinoline pretreated Wistar rat spleen at 13+/-2 MBq, iv after 80 mins; type: ADME, organism-based; parameters: dose 15 mg/kg, route intravenous; method in brief: as §1
Pancreas = assay: Biodistribution in 15 mg/kg unlabeled 6,7-dimethoxy-2-(3-(5-methoxy-3,4-dihydronaphthalen-1(2H)-ylidene)propyl)-1,2,3,4-tetrahydroisoquinoline pretreated Wistar rat pancreas at 13+/-2 MBq, iv after 80 mins; type: ADME, organism-based; parameters: dose 15 mg/kg, route intravenous; method in brief: as §1
[4] = Biodistribution in Wistar rat bulbus olfactorius at 11+/-2 MBq, iv after 80 mins; type: ADME, organism-based, Olfactory bulb
Muscle tissue [5] = assay: Biodistribution in 15 mg/kg unlabeled 6,7-dimethoxy-2-(3-(5-methoxy-3,4-dihydronaphthalen-1(2H)-ylidene)propyl)-1,2,3,4-tetrahydroisoquinoline pretreated Wistar rat muscle at 13+/-2 MBq, iv after 80 mins; type: ADME, organism-based; parameters: dose 15 mg/kg, route intravenous; method in brief: as §1
[6] = Biodistribution in 15 mg/kg unlabeled 6,7-dimethoxy-2-(3-(5-methoxy-3,4-dihydronaphthalen-1(2H)-ylidene)propyl)-1,2,3,4-tetrahydroisoquinoline pretreated Wistar rat parietal/temporal/occipital cortex at 13+/-2 MBq, iv after 80 mins; type: ADME, organism-based; parameters: dose 15 mg/kg, route intravenous; method in brief: as §1
Cerebellum [7] = assay: Biodistribution in 15 mg/kg unlabeled 6,7-dimethoxy-2-(3-(5-methoxy-3,4-dihydronaphthalen-1(2H)-ylidene)propyl)-1,2,3,4-tetrahydroisoquinoline pretreated Wistar rat cerebellum at 13+/-2 MBq, iv after 80 mins; type: ADME, organism-based; parameters: dose 15 mg/kg, route intravenous; method in brief: as §1
Liver = assay: Biodistribution in 15 mg/kg unlabeled 6,7-dimethoxy-2-(3-(5-methoxy-3,4-dihydronaphthalen-1(2H)-ylidene)propyl)-1,2,3,4-tetrahydroisoquinoline pretreated Wistar rat liver at 13+/-2 MBq, iv after 80 mins; type: ADME, organism-based; parameters: dose 15 mg/kg, route intravenous; method in brief: as §1
Hippocampus [8] = assay: Biodistribution in 15 mg/kg unlabeled 6,7-dimethoxy-2-(3-(5-methoxy-3,4-dihydronaphthalen-1(2H)-ylidene)propyl)-1,2,3,4-tetrahydroisoquinoline pretreated Wistar rat hippocampus at 13+/-2 MBq, iv after 80 mins; type: ADME, organism-based; parameters: dose 15 mg/kg, route intravenous; method in brief: as §1
Spleen [9] = assay: Biodistribution in Wistar rat spleen at 11+/-2 MBq, iv after 80 mins; type: ADME, organism-based
Colon = assay: Biodistribution in Wistar rat colon at 11+/-2 MBq, iv after 80 mins; type: ADME, organism-based; method in brief: as §2
Cerebellum [10] = assay: Biodistribution in Wistar rat cerebellum at 11+/-2 MBq, iv after 80 mins; type: ADME, organism-based
[11] = Biodistribution in 15 mg/kg unlabeled 6,7-dimethoxy-2-(3-(5-methoxy-3,4-dihydronaphthalen-1(2H)-ylidene)propyl)-1,2,3,4-tetrahydroisoquinoline pretreated Wistar rat cingulate cortex at 13+/-2 MBq, iv after 80 mins; type: ADME, organism-based; parameters: dose 15 mg/kg, route intravenous; method in brief: as §1
Heart = assay: Biodistribution in Wistar rat heart at 11+/-2 MBq, iv after 80 mins; type: ADME, organism-based; method in brief: as §2
[12] = Biodistribution in 15 mg/kg unlabeled 6,7-dimethoxy-2-(3-(5-methoxy-3,4-dihydronaphthalen-1(2H)-ylidene)propyl)-1,2,3,4-tetrahydroisoquinoline pretreated Wistar rat entorhinal cortex at 13+/-2 MBq, iv after 80 mins; type: ADME, organism-based; parameters: dose 15 mg/kg, route intravenous; method in brief: as §1
[13] = Biodistribution in 15 mg/kg unlabeled 6,7-dimethoxy-2-(3-(5-methoxy-3,4-dihydronaphthalen-1(2H)-ylidene)propyl)-1,2,3,4-tetrahydroisoquinoline pretreated Wistar rat red blood cells at 13+/-2 MBq, iv after 80 mins; type: ADME, organism-based, Erythrocyte; parameters: dose 15 mg/kg, route intravenous; method in brief: as §1
Brain = assay: Biodistribution in Wistar rat brain at 11+/-2 MBq, iv after 56 mins; type: ADME, organism-based
Pons = assay: Biodistribution in 15 mg/kg unlabeled 6,7-dimethoxy-2-(3-(5-methoxy-3,4-dihydronaphthalen-1(2H)-ylidene)propyl)-1,2,3,4-tetrahydroisoquinoline pretreated Wistar rat pons at 13+/-2 MBq, iv after 80 mins; type: ADME, organism-based; parameters: dose 15 mg/kg, route intravenous; method in brief: as §1
Bone [14] = assay: Biodistribution in 15 mg/kg unlabeled 6,7-dimethoxy-2-(3-(5-methoxy-3,4-dihydronaphthalen-1(2H)-ylidene)propyl)-1,2,3,4-tetrahydroisoquinoline pretreated Wistar rat bone at 13+/-2 MBq, iv after 80 mins; type: ADME, organism-based, Bone element; parameters: dose 15 mg/kg, route intravenous; method in brief: as §1
Bone [15] = assay: Biodistribution in Wistar rat bone at 11+/-2 MBq, iv after 80 mins; type: ADME, organism-based, Bone element
[16] = Biodistribution in Wistar rat frontal cortex at 11+/-2 MBq, iv after 80 mins; type: ADME, organism-based; method in brief: as §2
[17] = Biodistribution in 15 mg/kg unlabeled 6,7-dimethoxy-2-(3-(5-methoxy-3,4-dihydronaphthalen-1(2H)-ylidene)propyl)-1,2,3,4-tetrahydroisoquinoline pretreated Wistar rat fat at 13+/-2 MBq, iv after 80 mins; type: ADME, organism-based, Adipose tissue; parameters: dose 15 mg/kg, route intravenous; method in brief: as §1
Muscle tissue [18] = assay: Biodistribution in Wistar rat muscle at 11+/-2 MBq, iv after 80 mins; type: ADME, organism-based; method in brief: as §2
[19] = Biodistribution in Wistar rat cingulate cortex at 11+/-2 MBq, iv after 80 mins; type: ADME, organism-based
[20] = Biodistribution in 15 mg/kg unlabeled 6,7-dimethoxy-2-(3-(5-methoxy-3,4-dihydronaphthalen-1(2H)-ylidene)propyl)-1,2,3,4-tetrahydroisoquinoline pretreated Wistar rat trachea at 13+/-2 MBq, iv after 80 mins; type: ADME, organism-based; parameters: dose 15 mg/kg, route intravenous; method in brief: as §1

COc1cc2c(cc1OC)CN(CC/C=C1\CCCc3c(O[11CH3])cccc31)CC2
SUV [1]: 0.4 | SUV (Hippocampus [2]): 0.45 | SUV (Spleen [3]): 1.72 | SUV (Pancreas): 2.73 | SUV [4]: 0.64 | SUV (Muscle tissue [5]): 0.45 | SUV [6]: 0.43 | SUV (Cerebellum [7]): 0.4 | SUV (Liver): 2.34 | SUV (Hippocampus [8]): 0.44 | SUV (Spleen [9]): 2.66 | SUV (Colon): 1.85 | SUV (Cerebellum [10]): 0.79 | SUV [11]: 0.31 | SUV (Heart): 0.48 | SUV [12]: 0.49 | SUV [13]: 0.3 | SUV (Brain): 0.88 | SUV (Pons): 0.5 | SUV (Bone [14]): 0.81 | SUV (Bone [15]): 0.78 | SUV [16]: 0.65 | SUV [17]: 0.36 | SUV (Muscle tissue [18]): 0.52 | SUV [19]: 0.7 | SUV [20]: 0.82
